DSG3 Ab inh – human desmoglein-3 autoantibody binding inhibition | DSG3-coupled beads, scFv-anti-DSG3-GFP binding, flow cytometry; hits give low values | P32926 | AID 588358 | binding (percent of control), % at 10 µM | actives 0.48% (n = 310,000);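 active = binding more than 3 SD below its plate's average and above zero; inconclusive = below that plate limit but binding exactly zero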;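 note: hits lower antibody fragment binding to DSG3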
Mcl1 Bid PPI – disrupts binding of human Mcl-1 to Bid peptide. TR-FRET Mcl-1/Bid-Dy647 peptide binding, 1536-well. inhibition, % at 21.7 µM. actives 0.97% (n = 220,000). AID 1021;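 active = compounds that cut the binding signal by more than half at the single screening dose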;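 note: His-tagged Mcl-1 with europium anti-His antibody binding Bid BH3 peptide; 0% = Mcl-1 plus peptide wells and 100% = peptide-only wells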
Target sequence (Q07820 whole entry, looked up): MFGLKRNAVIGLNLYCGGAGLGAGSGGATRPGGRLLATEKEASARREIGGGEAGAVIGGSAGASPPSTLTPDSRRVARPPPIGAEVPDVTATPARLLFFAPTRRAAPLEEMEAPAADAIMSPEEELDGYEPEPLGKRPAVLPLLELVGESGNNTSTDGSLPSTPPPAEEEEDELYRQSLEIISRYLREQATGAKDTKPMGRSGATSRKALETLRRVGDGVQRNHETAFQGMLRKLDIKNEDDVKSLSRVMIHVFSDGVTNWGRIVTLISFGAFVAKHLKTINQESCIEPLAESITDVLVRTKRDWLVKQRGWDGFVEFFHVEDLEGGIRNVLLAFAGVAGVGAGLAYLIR
T cell HTS – T cell immune modulators affecting CD8 T cell-vesicle binding; 2C CD8+ T cell-vesicle binding, flow cytometry; hits give low values; response (vesicle binding), % at 7 µM; actives 0.068% (n = 330,000); AID 2052;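 active = response, share of CD8 T cells binding vesicles, and their 90th percentile fluorescence all below set limits, cut at about 80% in these data, passing the limit was not always enough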;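 note: values below 100% mean blocked vesicle binding to the CD8+ T cells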
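material = purified 2C TCR transgenic mouse naive CD8+ T cells | controls = Unloaded micro-vesicles (low), QL9 vesicles with 0.7% DMSO (high) | detection = cytometric PE anti-B7-1 and Alexa647 anti-CD8 signals after 1% paraformaldehyde fixation | incubation = binding step 1.5 h, 37 °C, antibody labelling 20 min, ice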
Mcl1 Noxa PPI – disrupts binding of human Mcl-1 to Noxa peptide; Q07820; TR-FRET Mcl-1/Noxa peptide binding, 2 h; inhibition, % at 21.7 µM; actives 1.5% (n = 220,000); AID 1022;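 active = compounds that cut the protein-peptide binding signal by more than 50% relative to plate controls in a single-dose test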;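 note: His-tagged Mcl-1 with rhodamine Noxa BH3 peptide and terbium anti-His antibody; 0% = Mcl-1 plus Noxa peptide wells and 100% = peptide-only wells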
Mcl-1 Bim block – disrupts Bim peptide binding to human Mcl-1 | actives 0.1% (n = 190,000) | AID 1009 | Bead-based flow cytometry, Bim peptide-Mcl-1 binding | inhibition, % at 10 µM | Q07820; in the data active = inhibition above about 40%;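 note: 0% = no compound tracer wells and 100% = peptide blocker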
MCL1 BIM primary – disrupts human MCL1 binding to BIM-BH3 peptide | Q07820 | GST-MCL1 / FITC-Bim-BH3 fluorescence polarization | inhibition, % at 10.9 µM | actives 0.68% (n = 320,000);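 active = inhibition above the mean inhibition of all tested compounds plus 3 SD, set per campaign, cut at about 40% in these data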;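 note: 0% = DMSO wells and 100% = unlabeled Bim-BH3 peptide control; higher means more loss of mP so more displacement of Bim peptide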
* marks the source's active call; other numbers are inactive results; i = inactive; ? = inconclusive; . = not tested or not shown. Compounds with a hit are over-represented: about 2.3% of the library has one in this group of screens.

SMILES	DSG3 Ab inh	Mcl1 Bid PPI	T cell HTS	Mcl1 Noxa PPI	Mcl-1 Bim block	MCL1 BIM primary
N#C/C(=C(/O)CSc1nnc(Cc2cccs2)n1C1CCCCC1)c1nc2ccccc2[nH]1	114	-65	463	52*	7	-2
COCCN(C(=O)c1ccc2c(c1)C(=O)N(c1ccccc1Cl)C2=O)c1c(N)n(CC(C)C)c(=O)[nH]c1=O	99	.	.	.	.	.
CN(C)c1ccc(-c2nnc(-c3ccccc3F)o2)cc1	108	.	258	.	.	8
CC(Sc1nnc(-c2ccccc2)c(-c2ccccc2)n1)C(=O)NCC1CCCO1 (stereo not given)	.	.	138	.	.	.
COC(=O)C1CCN(C(=O)C2CC(=O)N(c3ccc(C)c(Cl)c3)C2)CC1 (stereo not given)	103	.	.	.	.	.
CN(C)c1ccc(CNC(=O)CN(C)S(=O)(=O)c2ccc3c(c2)c(=O)n(C)c(=O)n3C)cc1	95	.	80	.	.	-3
NNC(=O)c1ccc(-c2cccc([N+](=O)[O-])c2)o1	110	-23	392	13	0	0
CCOc1ccc(S(=O)(=O)N2CCCCC2)cc1NC(=O)C1CCCC1	101	.	.	.	.	.
CCOC(=O)c1[nH]c(=S)[nH]c1C	89	.	.	.	.	.
COc1cccc(C(=O)N2CCN(C3CCC(c4ccccc4)CC3)CC2)c1OC (stereo not given)	103	55*	220	7	0	1
O=C(Nc1ccc(O)c(-c2nc3ccccc3s2)c1)c1cccs1	103	-56	248	-217	0	1
N#Cc1ccsc1NC(=O)COc1ccc(-c2nnco2)cc1	97	-28	84	65*	1	19
O=C(Cn1cc(SCc2ccc(Cl)cc2)c2ccccc21)N1CCOCC1	120	52*	211	2	-4	0
O=C(COC(=O)c1cccc(OC(F)F)c1)Nc1cc(S(=O)(=O)N2CCCC2)ccc1Cl	107	.	.	.	.	.
O=C(CSc1nnc(NC2CCCCC2)s1)Nc1ccc2c(c1)C(=O)c1ccccc1C2=O	95	-12	0	47	5	15
O=C(Nc1ccc2c(c1)OCO2)NC1(C(F)(F)F)Oc2ccccc2O1	96	-40	139	19	1	18
CC(C)(C)CC(C)(C)NC(=S)NC1CCN(Cc2ccccc2)CC1	84	92*	365	-3	-3	7
COc1ccccc1CCc1nnc(CCC(=O)NC(C)Cc2cccnc2)o1 (stereo not given)	104	83*	204	9	0	12
O=C1C=C(NCCc2cc(Br)c(O)c(Br)c2)C(=O)c2ncccc21	58*	.	.	.	.	.
O=C(Cn1nc(C(=O)O)c2ccccc2c1=O)Nc1ccccc1C(F)(F)F	100	.	318	.	.	0
C[C@H](CO)N1C[C@H](C)[C@@H](CN(C)S(=O)(=O)c2ccccc2)Oc2ccc(NC(=O)NC3CCCCC3)cc2C1=O	101	.	241	.	.	.
Cc1ccc(NC2c3ncccc3C(=O)N2Cc2ccc(F)cc2)cc1 (stereo not given)	100	51*	269	32	-4	3
COc1cccc(CNc2nc3ccc(C)cc3n3cnnc23)c1	113	98*	951	-17	.	-4
COc1ccc2c(c1)CCO[C@]21O[C@H](CCO)C[C@H](O)[C@H]1O	100	.	.	.	.	.
O=C(Nc1ccc2nc(-c3ccco3)c(-c3ccco3)nc2c1)NC1CC1	.	29	.	102*	21	.
SMILES	DSG3 Ab inh	Mcl1 Bid PPI	T cell HTS	Mcl1 Noxa PPI	Mcl-1 Bim block	MCL1 BIM primary
COC(=O)/C(=N/Nc1ccccc1)N1CCCc2ccccc21	139	95*	142	19	-2	-5
CC12CCC(=O)C=C1C(F)CC1C2C(O)CC2(C)C1CCC2(O)C(=O)CO (stereo not given)	133	.	.	.	.	.
O=C(O)c1cccc2cccc(-c3c4ccc(=O)c(O)c-4oc4c(O)c(O)ccc34)c12	13*	.	.	.	.	.
COc1cc(/C=N/NC(=O)c2cccc(S(=O)(=O)N3CCCCC3)c2)cc(Br)c1O	115	-43	208	72*	0	5
CN(CC(=O)Nc1cccc(S(=O)(=O)N2CCCC2)c1)CC(=O)Nc1ccc(Cl)c(C(F)(F)F)c1	102	.	228	.	.	4
CCCCN(CC)CCCNC(=O)c1cc2cc3ccc(C)cc3nc2o1	69*	.	224	.	.	0
CCOC(=O)C(C#N)=CN1CCNc2ccccc21	98	.	.	.	.	.
COc1ccc(N2Nc3n[nH]c(N)c3N2)cc1	96	-6	288	56*	2	9
O=C(Cn1nnc2ccccc21)c1ccc(Br)cc1	13*	-27	630	-8	.	-3
CC(=O)Nc1ccc(N=c2cc([N+](=O)[O-])cc(Cl)n2O)cc1	102	.	152	.	.	2
COc1ccc2oc(C(=O)OCC(=O)N(C)CC(=O)Nc3ccc(F)cc3)c(C)c2c1	97	.	420	.	.	-26
O=C(COC(=O)c1ccco1)NCc1ccc2c(c1)OCO2	99	-19	i	13	.	2
COc1cc(OC)c2c(c1O)OC(c1ccccc1)CC2=O (stereo not given)	99	-6	244	54*	-3	32
CCCn1nc([N+](=O)[O-])c(C(C#N)c2nc3ccccc3o2)c(Cl)c1=O (stereo not given)	131	31	222	60*	1	27
CCCCc1cc(=O)oc2c(CN3CCCC3)c(O)ccc12	107	.	630	.	0	5
O=C(COc1ccccc1)Nc1sc2c(c1C(=O)NCc1cccnc1)CCCC2	120	59*	227	-25	0	-9
COc1ccc(C(=O)Nc2ccc3ccccc3c2)cc1OC	120	.	267	.	.	12
CCOC(=O)c1c(C)[nH]c(C)c1C(=O)COC(=O)[C@@H](NC(=O)c1ccco1)C(C)C	94	.	715	.	.	.
Cc1ccc(S(=O)(=O)N2CCCCC2)cc1NC(=O)c1cnccn1	97	.	.	.	.	.
COc1ccc(-c2nnc(Nc3nc4c(OC)cccc4s3)o2)cc1	96	56*	367	57*	-3	20
CC(C)c1cc(O)c(-c2ccccc2)c(=O)n1-c1ccc(Cl)cc1	100	15	757	16	.	-5
O=C(NCCc1cn[nH]c1)c1ccc2oc(CCc3ccccc3)nc2c1	99	.	.	.	.	.
CC(=O)Nc1sc(N/N=C/c2ccc(O)cc2)nc1-c1ccc(C)cc1	95	-85	520	89*	.	2
CCOc1ccc(C2C=C(c3ccc(F)cc3)Nc3ncnn32)cc1 (stereo not given)	91	-61	269	-11	0	45*
Cc1nc2ccccc2nc1OCC(=O)Nc1ccc2ccccc2c1	65*	3	219	16	-3	0

From PubChem BioAssay
